Assay results published in ChEMBL document CHEMBL3259621, “Novel merosesquiterpene exerts a potent antitumor activity against breast cancer cells in vitro and in vivo” (Eur J Med Chem, 2014).

How the values were obtained:
MCF7 = assay: Cytotoxicity against human MCF7 cells after 3 days by SRB assay; assay type: functional, cell-based; conditions: MCF7, 72 h
Method in brief: (§1)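 Cells seeded in quadruplicate at 5 × 10³ cells/cm². Compound added at 24 h over increasing concentrations for 3 days. Cells fixed with cold 10% TCA, stained with 0.4% sulforhodamine B in 1% acetic acid, dye solubilized in 10 mM Tris pH 10.5, OD read at 492 nm. IC50 taken by linear interpolation of the semi-log dose-response curve. DMSO below 0.1% final.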

A549 = assay: Cytotoxicity against human A549 cells after 3 days by SRB assay; assay type: functional, cell-based; conditions: A549, 72 h; method in brief: as §1
T84 = assay: Cytotoxicity against human T84 cells after 3 days by SRB assay; assay type: functional, cell-based; conditions: T84, 72 h; method in brief: as §1
SW480 = assay: Cytotoxicity against human SW480 cells after 3 days by SRB assay; assay type: functional, cell-based; conditions: SW480, 72 h
Method in brief: (§2)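 Cells seeded at 5 × 10³ cells/cm² in quadruplicate and, after 24 h, treated with increasing concentrations for 3 days. Compounds diluted from DMSO stock, final DMSO <0.1% v/v. Cells were fixed with cold 10% TCA, stained with 0.4% sulforhodamine B in 1% acetic acid, and dye solubilised in 10 mM Tris-base pH 10.5. OD read at 492 nm. IC50 obtained by linear interpolation on a semi-log dose-response curve.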

T47D = assay: Cytotoxicity against human T47D cells after 3 days by SRB assay; assay type: functional, cell-based; conditions: 72 h; method in brief: as §2
[1] = Therapeutic index, ratio of IC50 for human CCD-18Co cells to IC50 for human HT-29 cells; assay type: cell-based; conditions: CCD-18Co cells versus HT-29 cells, read-out: Ratio IC50
[2] = Therapeutic index, ratio of IC50 for human MCF10A cells to IC50 for human MDA-MB-231 cells; assay type: cell-based, MCF-10A; conditions: MCF10A cells versus MDA-MB-231 cells, read-out: Ratio IC50
[3] = Cytotoxicity against human MCF10A cells after 3 days by SRB assay; assay type: cell-based; conditions: MCF-10A, 72 h; method in brief: as §2
[4] = Therapeutic index, ratio of IC50 for human CCD-18Co cells to IC50 for human RKO cells; assay type: cell-based; conditions: CCD-18Co cells versus RKO cells, read-out: Ratio IC50
[5] = Cytotoxicity against human CCD-18Co cells after 3 days by SRB assay; assay type: cell-based; conditions: 72 h; method in brief: as §2
[6] = Therapeutic index, ratio of IC50 for human CCD-18Co cells to IC50 for human T84 cells; assay type: cell-based, T84; CCD-18Co; conditions: CCD-18Co cells versus T84 cells, read-out: Ratio IC50
[7] = Therapeutic index, ratio of IC50 for human MCF10A cells to IC50 for human T47D cells; assay type: cell-based, MCF-10A; conditions: MCF10A cells versus T47D cells, read-out: Ratio IC50
[8] = Therapeutic index, ratio of IC50 for human MCF10A cells to IC50 for mouse E0771 cells; assay type: cell-based, MCF-10A; conditions: MCF10A cells versus E0771 cells, read-out: Ratio IC50
[9] = Therapeutic index, ratio of IC50 for human MCF10A cells to IC50 for human MCF7 cells; assay type: cell-based, MCF-10A; conditions: MCF10A cells versus MCF7 cells, read-out: Ratio IC50
RKO = assay: Cytotoxicity against human RKO cells after 3 days by SRB assay; assay type: functional, cell-based; conditions: 72 h; method in brief: as §2
MDA-MB-231 = assay: Cytotoxicity against human MDA-MB-231 cells after 3 days by SRB assay; assay type: functional, cell-based; conditions: MDA-MB-231, 72 h; method in brief: as §2
[10] = Therapeutic index, ratio of IC50 for human CCD-18Co cells to IC50 for human SW480 cells; assay type: cell-based; conditions: CCD-18Co cells versus SW480 cells, read-out: Ratio IC50
HT-29 = assay: Cytotoxicity against human HT-29 cells after 3 days by SRB assay; assay type: functional, cell-based; conditions: HT-29, 72 h; method in brief: as §2
[11] = Cytotoxicity against mouse E0771 cells after 3 days by SRB assay; assay type: functional, cell-based; conditions: E0771, 72 h; method in brief: as §2

Structure (SMILES) | IC50 (MCF7) | IC50 (A549) | IC50 (T84) | other results
C=C1CC[C@@H]2[C@](C)(CCC[C@]2(C)C(=O)OC)[C@H]1Cc1c(C)ccc(C(=O)OC)c1O | 45.1 µM | 27 µM | 40 µM | 
C=C1CC[C@@H]2[C@](C)(CCC[C@]2(C)C(=O)OC)[C@H]1Cc1c(C)cccc1C#N | 39.6 µM | 20.2 µM | 23.7 µM | 
C=C1CC[C@@H]2[C@](C)(CCC[C@]2(C)C(=O)OC)[C@H]1Cc1c(C)ccc2c1C(=O)C(OC)=CC2=O | 16 µM | 17.5 µM | 16.7 µM | 
C=C1CC[C@@H]2[C@](C)(CCC[C@]2(C)C(=O)OC)[C@H]1Cc1c(C)ccc(C(=O)OC)c1C(=O)OC | 33 µM | 19.9 µM | 25 µM | 
C=C1CC[C@@H]2[C@](C)(CCC[C@]2(C)C(=O)OC)[C@H]1Cc1c(C)cccc1C(=O)OC | 40.4 µM | 28.1 µM | 29 µM | 
O=c1[nH]cc(F)c(=O)[nH]1 [FLUOROURACIL] | 2.86 µM |  |  | IC50 (SW480): 3.69 µM; IC50 (T47D): 10.6 µM; selectivity ratio [1]: 3.6; selectivity ratio [2]: 0.44; IC50 [3]: 8.06 µM; selectivity ratio [4]: 2.11; IC50 [5]: 9.26 µM; selectivity ratio [6]: 2.76; selectivity ratio [7]: 0.76; selectivity ratio [8]: 28.8; selectivity ratio [9]: 2.82; IC50 (RKO): 4.39 µM; IC50 (MDA-MB-231): 18.1 µM; selectivity ratio [10]: 2.51; IC50 (HT-29): 2.58 µM; IC50 [11]: 0.28 µM
C=C1CC[C@@H]2[C@](C)(CCC[C@]2(C)C(=O)OC)[C@H]1Cc1c(C)ccc2c1C(=O)C(O)=CC2=O | 38.4 µM | 41.2 µM | 30 µM | 
